MrgX1 antag: blocks BAM8-22 activation of human MrgX1 receptor. B-score at 10 µM. hit rate 1.3% among 310,000. MRGX1-HEK293 calcium flux, Fluo-4, BAM8-22 antagonism; stronger effect = lower value. AID 588676;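 active = calcium-response B-score plate-corrected more than 3 library SD below zero, starting fluorescence within 5 deviations, no agonist response on first addition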;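 also: peak minus trough fluorescence over baseline after final BAM8-22 challenge near maximal dose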
Target sequence (Q96LB2 whole entry, looked up): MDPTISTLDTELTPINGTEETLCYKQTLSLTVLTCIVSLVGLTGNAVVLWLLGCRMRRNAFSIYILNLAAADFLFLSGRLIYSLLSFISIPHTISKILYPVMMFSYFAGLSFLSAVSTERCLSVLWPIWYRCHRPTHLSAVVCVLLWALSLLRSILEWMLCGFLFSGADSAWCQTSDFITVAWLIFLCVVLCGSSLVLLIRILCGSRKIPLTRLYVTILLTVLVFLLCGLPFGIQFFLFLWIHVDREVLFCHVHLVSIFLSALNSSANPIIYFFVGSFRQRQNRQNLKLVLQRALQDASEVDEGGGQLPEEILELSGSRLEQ
RGS4 inh: inhibitors of human RGS4; P49798; HEK293 M3R/RGS4 inducible, Fluo-4 calcium flux; stronger effect = higher value; triggered by carbachol at its EC20; B-score at 10 µM; hit rate 0.45% among 310,000; AID 463165;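 active = B-score, a plate-corrected calcium signal, over three deviations above library mean, with baseline fluorescence within five deviations of library mean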;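 also: RGS4 expression induced by doxycycline in cells with stable M3 receptor; B-score is computed from the integrated fluorescence ratio over baseline after carbachol; higher B-score means a larger calcium signal and so more RGS4 inhibition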
Target sequence (P49798 whole entry, looked up): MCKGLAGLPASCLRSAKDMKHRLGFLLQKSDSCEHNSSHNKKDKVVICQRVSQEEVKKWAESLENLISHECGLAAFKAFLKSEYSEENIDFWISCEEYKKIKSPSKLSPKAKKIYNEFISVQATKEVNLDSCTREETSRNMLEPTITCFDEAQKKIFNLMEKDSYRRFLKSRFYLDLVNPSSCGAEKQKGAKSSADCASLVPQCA
Kir21 block: Kir2.1 (mouse) channel inhibition; HEK293-Kir2.1, FluxOR thallium flux fluorescence; stronger effect = lower value; B-score at 10 µM; hit rate 0.85% among 310,000; AID 1672;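 active = fluorescence ratio B-score at or below minus 3 SD of library scores, with starting-brightness B-score within 2 SD, cut at about -4.2 in these data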;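 also: channel flux triggered by added potassium and thallium sulfate stimulus; B-score of peak minus minimum fluorescence over baseline after thallium stimulus; more negative B-score means stronger Kir2.1 block with less thallium influx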
RGS4 pot: potentiators or activators of RGS4; HEK293 M3R/inducible RGS4, carbachol calcium flux Fluo4; stronger effect = lower value; B-score at 10 µM; hit rate 0.92% among 310,000;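 active = B-score of the integrated calcium signal more than 4 SD below the library mean, with starting fluorescence not abnormally high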;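 also: negative B-score means reduced calcium response which marks RGS4 activation or potentiation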
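System – HEK293 FlpIn-TREx cells, stable M3R, doxycycline-inducible RGS4 · Reagent – ECmax carbachol challenge · Times – compound preincubation 20 min at room temperature before agonist · Technique – Fluo4 fluorescence kinetic imaging of calcium · Measure – B score of integrated Fluo4 ratio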
MrgX1 allo act: allosterically activates human MrgX1 receptor signaling; Q96LB2; MrgX1-HEK293, Fluo-4 calcium flux, FDSS; stronger effect = higher value; B-score at 10 µM; AID 588675; hit rate 0.63% among 310,000;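 active = plate-corrected calcium response at least 3 library SD above typical, normal starting fluorescence, not activating the receptor alone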;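 also: compound read alongside a low EC10 to EC30 dose of BAM8-22 agonist; peak minus trough fluorescence over baseline measured at the second addition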
MrgX1 agonist: agonists of human MrgX1 receptor; Q96LB2; MrgX1-HEK293 cells, Fluo-4 calcium fluorescence, agonist mode; stronger effect = higher value; B-score at 10 µM; hit rate 0.44% among 310,000;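 active = calcium response B-score plate-corrected fluorescence ratio at least 3 library SD, with starting fluorescence B-score inside 5 SD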
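System – MrgX1-expressing HEK293 cells · Incubation – cells plated overnight, dye loaded 0.5 h 37 °C, 0.5 h room temperature · Technique – kinetic Fluo-4 NW fluorescence of intracellular calcium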
MrgX1 allo conf: confirmation of human MrgX1 receptor positive allosteric modulators. shares compounds with MrgX1 allo act. MrgX1-HEK293, Fluo-4 calcium fluorescence, FDSS. activation (ratio percentage), % at 10 µM. hit rate 13% among 1,200;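 active = ratio at least 3 SD above the weak peptide control, stable starting fluorescence, no direct agonism earlier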;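 also: compound followed by low BAM8-22 agonist challenge near EC20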
MrgX1 antag conf: human MrgX1 receptor antagonism, re-confirmation screen | shares compounds with MrgX1 antag | MrgX1-HEK293, BAM8-22 calcium flux, Fluo-4; stronger effect = lower value | remaining BAM8-22 calcium response % of control (stronger effect = lower value), % at 10 µM | hit rate 19% among 2,300;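 active = remaining agonist calcium response no higher than 100% minus 3 SD of agonist-only control wells, with starting fluorescence near control levels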;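 also: agonist BAM8-22 given at a near maximal EC90 to ECmax level; peak minus minimum fluorescence divided by baseline after agonist addition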
HEK293 Ca flux: MrgX1 antagonist counter-screen hit in parental HEK293 cells. AID 624111. fluorescence ratio F(max-min)/F0 at 10 µM. hit rate 2% among 4,000. Fluo-4 calcium fluorescence, FDSS. shares compounds with MrgX1 antag;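 active = duplicate-averaged calcium fluorescence ratio at least three times the standard deviation of buffer wells, a nonspecific response in parental cells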
HEK293 Ca counter: MrgX1 allosteric activator counter-screen hit in parental HEK293 cells; shares compounds with MrgX1 antag; parental HEK293 calcium flux, Fluo-4 fluorescence ratio; stronger effect = higher value; AID 624114; fluorescence ratio F(max-min)/F0 at 10 µM; hit rate 0.4% among 4,000;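 active = calcium fluorescence ratio, averaged over duplicates, at least 3 SD of the buffer-well ratio, meaning a nonspecific response in receptor-free cells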;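 also: untransfected parental HEK293 lacking MrgX1 used as counterscreen for MrgX1 allosteric activators; fluorescence change taken during the second addition on a kinetic imager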
HEK293 Ca cntr2: activity in parental HEK293 cells lacking MrgX1 receptor. Fluo-4 calcium fluorescence (FDSS); stronger effect = higher value. fluorescence ratio F(max-min)/F0 at 10 µM. shares compounds with MrgX1 antag. hit rate 8.7% among 4,000;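 active = calcium fluorescence ratio at least three times the spread of buffer wells, meaning a non-specific response in parental cells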
A number is an active result; 0 = inactive; - = no result shown. The list is not random: actives were taken first. Their share in the collection is about 4.1%.

SMILES | MrgX1 antag | RGS4 inh | Kir21 block | RGS4 pot | MrgX1 allo act | MrgX1 agonist | MrgX1 allo conf | HEK293 Ca flux | HEK293 Ca counter | HEK293 Ca cntr2 | others
COc1ccc(C(C)NC(=S)NC2CCCC2)cc1OC (centres undefined) | 0 | 0 | 0 | 0 | 0 | 0 | - | - | - | -
COc1cc(/C=C2/C(=N)N3C=CSC3=NC2=O)ccc1OCCCOc1ccccc1C | 0 | 0 | 0 | 0 | 0 | 0 | - | - | - | -
C=CCn1c(C)cc(C)c(C#N)c1=O | 0 | 0 | 0 | 0 | 0 | 0 | - | - | - | -
O=C(Nc1ccc(S(=O)(=O)N2CCOCC2)cc1)C1CC1 | 0 | 0 | 0 | 0 | 15 | 0 | 0 | 0 | 0 | 0
CCOc1ccccc1NC(=O)c1cc(S(=O)(=O)N2CCN(CC)CC2)ccc1Cl | 0 | 0 | 0 | 0 | 0 | 0 | - | - | - | -
CNC(=O)c1csc(-c2ccncc2)n1 | 0 | 0 | 0 | 0 | 0 | 0 | - | - | - | -
COc1ccc(OC)c(S(=O)(=O)N2CCCC2C(=O)N2CCc3ccccc3C2)c1 (centres undefined) | 0 | 0 | 0 | 0 | 0 | 0 | - | - | - | -
O=C(NCc1cccnc1)C(=O)NCC1OCCN1S(=O)(=O)c1cc(F)ccc1F (centres undefined) | 0 | 0 | 0 | 0 | 16.5 | 0 | 0 | 0 | 0 | 0
COc1ccc(OCCC(=O)NCC23CC4CC(CC(C4)C2)C3)cc1 | 0 | 0 | 0 | 0 | 8.9 | 0 | 0 | 0 | 0 | 0
COc1ccc(NC(=O)c2cccc(C(=O)Nc3ccc(OC)cc3)n2)cc1 | 0 | 0 | 0 | 0 | 8.8 | 0 | 0 | 0 | 0 | 0
Cc1ccc(N(CC(=O)Nc2ccc(Br)c(C)c2)S(=O)(=O)c2c(C)[nH]c(=O)[nH]c2=O)cc1 | 0 | 0 | 0 | 0 | 8.3 | 0 | 0 | 0 | 0 | 0
O=C(Nc1ccccc1)Nc1ccc(Cl)c(S(=O)(=O)N2CCOCC2)c1 | -8.1 | 0 | 0 | 0 | 7.7 | 0 | 0 | 0 | 0 | 0 | MrgX1 antag conf=0
CN(C)/C=C/C(=O)c1cnc2n(c1=O)CCS2 | 0 | 0 | 0 | 0 | 0 | 0 | - | - | - | -
CC(C)(C)c1ccc(C2=CC(c3ccccc3)n3ncnc3N2)cc1 (centres undefined) | 0 | 0 | 0 | 0 | 9.3 | 0 | 0 | 0 | 0 | 57
O=C(Nc1ccc(NC(=O)c2ccc(Cl)c(S(=O)(=O)N3CCOCC3)c2)cc1)c1ccccc1 | 0 | 0 | 0 | 0 | 0 | 0 | - | - | - | -
Cc1ccc(Nc2cc(-n3cccn3)ncn2)c(C)c1 | 0 | 0 | 0 | 0 | 13.7 | 0 | 0 | 0 | 0 | 0
O=C(CN1CCN(c2ccccc2)CC1)c1c[nH]c2ccccc12 | 0 | 0 | 0 | 0 | 0 | 0 | - | - | - | -
CN(C)CCNc1nc(-c2ccco2)c2c(c1C#N)CC(C)(C)OC2 | 0 | 0 | 0 | 0 | 0 | 0 | - | - | - | -
COc1ccc(N(CC(=O)Nc2cccnc2)S(=O)(=O)c2ccccc2)cc1Cl | 0 | 0 | 0 | 0 | 16 | 0 | 0 | 0 | 0 | 0
COc1ccc(OC)c(C(=O)/C=C/c2cccnc2)c1 | 0 | 0 | 0 | 0 | 0 | 0 | - | - | - | -
Cc1nc2c3cc(F)ccc3n(Cc3ccccc3F)c2s1 | 0 | 0 | 0 | 0 | 8.98 | 0 | 0 | 0 | 0 | 0
O=C(CS(=O)(=O)c1ccccc1)Nc1nc(-c2ccccc2)cs1 | 0 | 0 | 0 | 0 | 8.4 | 0 | 0 | 0 | 0 | 0
O=C(Nc1ccccn1)c1csc2c1CCCC2 | 0 | 0 | 0 | 0 | 8.59 | 0 | 0 | 0 | 0 | 0
O=C(Cc1cccc2ccccc12)Nc1ccc(O)cc1C(=O)O | 0 | 0 | 0 | 0 | 0 | 0 | - | - | - | -
COc1ccc(C)cc1NC(=O)C(C)N(c1ccc(C)cc1)S(C)(=O)=O (centres undefined) | 0 | 0 | 0 | 0 | 7.58 | 0 | 0 | 0 | 0 | 0
SMILES | MrgX1 antag | RGS4 inh | Kir21 block | RGS4 pot | MrgX1 allo act | MrgX1 agonist | MrgX1 allo conf | HEK293 Ca flux | HEK293 Ca counter | HEK293 Ca cntr2 | others
Cc1cccnc1NC(=O)CCNS(=O)(=O)c1ccc2c(c1)c(=O)n(C)c(=O)n2C | 0 | 0 | 0 | 0 | 0 | 0 | - | - | - | -
CCOc1ccccc1NC(=O)CSc1ccccc1 | 0 | 0 | 0 | 0 | 6.91 | 0 | 0 | 0 | 0 | 0
CCOC(=O)c1c(-c2ccsc2)csc1N | 0 | 0 | 0 | 0 | 8.6 | 0 | 0 | 0 | 0 | 0
OCCOCCn1c(C(CO)Nc2nc(-c3ccccc3Br)cs2)nc2ccccc21 (centres undefined) | 0 | 0 | 0 | 0 | 0 | 0 | - | - | - | -
CC1=C(C(=O)Nc2ccc(Cl)cc2)C2(CCCCC2)C(C(N)=O)C(=S)N1 (centres undefined) | 0 | 0 | 0 | 0 | 12 | 0 | 0 | 0 | 0 | 0
CCOc1ccc(/C=N/NC(=O)COc2ccccc2-c2ccccc2)cc1 | 0 | 0 | 0 | 0 | 0 | 0 | - | - | - | -
CN1CCN(C2CCCCC2NS(=O)(=O)c2ccc(Cl)cc2)CC1 (centres undefined) | 0 | 0 | 0 | 0 | 0 | 0 | - | - | - | -
O=C(NCc1cccnc1)/C(=C/c1ccco1)NC(=O)c1ccccc1 | 0 | 0 | 0 | 0 | 0 | 0 | - | - | - | -
O=C(O)CCCNc1ccc(S(=O)(=O)N2CCCCC2)cc1 | 0 | 0 | 0 | 0 | 0 | 0 | - | - | - | -
CC1CCCC(C)N1C(=O)c1cc(-c2ccc(Cl)c(Cl)c2)on1 (centres undefined) | 0 | 0 | 0 | 0 | 7.8 | 0 | 0 | 0 | 0 | 0
Brc1ccc(-c2nnc3sc(CNC4CCCC4)cn23)cc1 | 0 | 0 | 0 | 0 | 0 | 0 | - | - | - | -
CC[n+]1c(C)sc2c3ccsc3ccc21 | 0 | 0 | 0 | 0 | 0 | 0 | - | - | - | -
CCC1Nc2ncnc(N3CCCCC3)c2N(Cc2ccccc2)C1=O (centres undefined) | 0 | 0 | 0 | 0 | 7.54 | 0 | 0 | 0 | 0 | 0
Cc1ccc(NC(=S)NNC(=O)CSc2nc3ccccc3c(=O)n2-c2ccc(C)cc2)cc1 | 0 | 0 | 0 | 0 | 21 | 0 | 0 | 0 | 0 | 0
Cc1ccc(CN(C(=O)N2CCN(C)CC2)S(=O)(=O)c2ccc(C)cc2)cc1 | 0 | 0 | 0 | 0 | 0 | 0 | - | - | - | -
COc1ccc(S(=O)(=O)N(CC(=O)NC2CC3CCC2C3)c2ccccc2OC)cc1 (centres undefined) | 0 | 0 | 0 | 0 | 8.3 | 0 | 0 | 0 | 0 | 0
CCN(CC(=O)Nc1c(F)cccc1F)C(=O)Cc1csc(-c2ccccc2)n1 | 0 | 0 | 0 | 0 | 7.5 | 0 | 0 | 0 | 0 | 0

Source: PubChem BioAssay (Johns Hopkins Ion Channel Center)
